Compound activity from PubChem BioAssay.
A selection: hits, their analogues and other compounds. The true share with any hit is near 2.2%.
Granule exo inh: LAMP-1 surface exposure blockers, TALL-104 cells – cell-based, flow cytometry, MLPCN library, primary screen; TALL-104 LAMP-1 surface exposure; cells stimulated with thapsigargin and PMA; inhibition, % at 10 µM; 0.66% of 360,000 active; AID 651702, 2012;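 active = inhibition above about 55%, limit read from the data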
ARFGAP1 inhibitor: inhibitors of rat ARFGAP1 GAP activity, primary screen, biochemical, fluorescence polarization, GDP tracer. AID 651572, 2012. 0.26% of 360,000 active. ADP-ribosylation factor GTPase-activating protein 1 (Rattus norvegicus), Q62848. Arfgap1-stimulated ARF1 GTP hydrolysis, GDP FP detection. inhibition, % at 16.5 µM;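 active = inhibition above a per-plate limit, mean inhibition of low control wells plus 3 SD, cut at about 25% in these data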;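 also: 0% = DMSO wells with enzyme and 100% = wells lacking Arfgap1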
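Assay system: Rat Arfgap1 GAP domain (His6, aa 1-136), purified enzyme | Buffer or medium: HEPES 25 mM pH 7.5, NaCl 150 mM, MgCl2, DTT | Schedule: GTP hydrolysis reaction 2 h at 25 °C | Signal: FP of antibody-bound GDP Alexa 633 tracer, ex 620/em 688 nm | Measure: Percent inhibition of Arfgap1-stimulated GTP hydrolysis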
NRP1-CendR mod: modulators of CendR peptide binding to NRP-1, primary screen, biochemical, fluorescence polarization, uHTS; inhibition, % at 25 µM; FAM-RPARPAR peptide binding to NRP-1; Neuropilin-1 (Homo sapiens), O14786; AID 602438, 2012; 0.85% of 360,000 active;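 active = inhibition or corrected inhibition above about 18%, plus a signal ratio from 0.5 to 1.5, limit read from the data, passing the limit was not always enough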
Target sequence (O14786 whole entry, looked up): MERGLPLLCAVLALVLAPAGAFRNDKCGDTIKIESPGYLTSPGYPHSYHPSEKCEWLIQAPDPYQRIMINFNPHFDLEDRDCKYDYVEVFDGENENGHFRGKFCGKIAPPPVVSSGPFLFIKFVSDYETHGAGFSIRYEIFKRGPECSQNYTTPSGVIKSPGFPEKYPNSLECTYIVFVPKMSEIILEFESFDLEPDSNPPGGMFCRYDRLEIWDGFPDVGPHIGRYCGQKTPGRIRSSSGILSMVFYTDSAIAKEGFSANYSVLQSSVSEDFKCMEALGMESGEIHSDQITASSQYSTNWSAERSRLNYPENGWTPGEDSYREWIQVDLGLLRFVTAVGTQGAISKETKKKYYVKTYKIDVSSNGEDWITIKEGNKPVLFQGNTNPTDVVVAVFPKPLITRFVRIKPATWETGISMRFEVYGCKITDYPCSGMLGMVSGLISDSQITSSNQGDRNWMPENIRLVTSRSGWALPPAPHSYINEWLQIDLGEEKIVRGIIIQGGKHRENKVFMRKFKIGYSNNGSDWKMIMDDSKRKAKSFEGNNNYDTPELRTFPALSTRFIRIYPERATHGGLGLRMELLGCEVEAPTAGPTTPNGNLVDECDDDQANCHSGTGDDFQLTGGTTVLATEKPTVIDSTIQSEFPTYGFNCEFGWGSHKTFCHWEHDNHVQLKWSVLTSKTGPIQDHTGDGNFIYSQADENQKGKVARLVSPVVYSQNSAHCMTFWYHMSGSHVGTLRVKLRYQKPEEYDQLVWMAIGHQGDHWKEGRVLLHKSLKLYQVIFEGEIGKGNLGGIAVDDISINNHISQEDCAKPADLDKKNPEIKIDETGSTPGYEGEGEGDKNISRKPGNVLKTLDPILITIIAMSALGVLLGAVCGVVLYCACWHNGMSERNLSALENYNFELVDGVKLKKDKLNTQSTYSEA
V-ATPase pH: regulators of yeast V-ATPase proton pumping, primary screen, pHLuorin cytosolic pH fluorescence | S. cerevisiae | response, % at 10 µM | 0.37% of 350,000 active | AID 504577, 2011; in the data active = response mostly above about 7.3%, no sharp cut-off; inactive = mostly below about 5.4%; also: actives read high
ASAP1 GAP inh: inhibitors of human ASAP1 ArfGAP activity, primary screen, biochemical, fluorescence polarization. Arf-GAP with SH3 domain, ANK repeat and PH domain-containing protein 1 (Homo sapiens), …. ASAP1-stimulated ARF1 GTP hydrolysis, GDP FP detection. inhibition, % at 16.5 µM. 0.19% of 360,000 active. AID 624377, 2012; in the data active = inhibition above about 25%;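 also: 0% = vehicle with enzyme and substrate and 100% = no enzyme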
* = called active by the depositor.

Screening CCN1C(=O)C(=Cc2cccc(OC)c2Oc2ccc([N+](=O)[O-])cc2[N+](=O)[O-])SC1=S returned Granule exo inh -9, ARFGAP1 inhibitor 2, NRP1-CendR mod 25*, V-ATPase pH 2 and ASAP1 GAP inh 3.
Cc1cccc(N(C(=O)c2snc(C(N)=O)c2N)C(C(=O)NCC2CCCO2)c2ccc(N(C)C)cc2)c1 (configuration not stated) was read as Granule exo inh 97*, ARFGAP1 inhibitor 2, NRP1-CendR mod 10, V-ATPase pH 2 and ASAP1 GAP inh -6.
CC(=O)c1ccc(OCC(=O)Nc2ccc3c(c2)CCC3)cc1 was read as Granule exo inh 2, ARFGAP1 inhibitor 11, NRP1-CendR mod 3, V-ATPase pH -2 and ASAP1 GAP inh -1.
`COc1cccc(C=Cc2nccc3ccccc23)c1OC` gave Granule exo inh -22, ARFGAP1 inhibitor -3, NRP1-CendR mod 25*, V-ATPase pH 3 and ASAP1 GAP inh 4.
CCOC(=O)C1=CCN(S(=O)(=O)c2ccc(C)cc2)C1c1ccc(C(C)C)cc1 (configuration not stated) was read as Granule exo inh 0, ARFGAP1 inhibitor 5, NRP1-CendR mod 28* and ASAP1 GAP inh -13.
Screening Cc1cc(-c2cc(NC(=O)Cc3c[nH]c4ccccc34)ccc2Nc2cccnc2)ccc1F returned ARFGAP1 inhibitor 8 and ASAP1 GAP inh 3.
Screening C[n+]1c2n(c3ccccc31)N=C(c1cc(C(C)(C)C)c(O)c(C(C)(C)C)c1)CS2 returned Granule exo inh 58*, ARFGAP1 inhibitor 2, NRP1-CendR mod -1, V-ATPase pH 1 and ASAP1 GAP inh -6.
O=C(N[C@@H](Cc1cccnc1)C(=O)N1CCC[C@H]1C(=O)NCc1ccccc1)c1ccc(Cl)c(Cl)c1 was read as ARFGAP1 inhibitor -4 and ASAP1 GAP inh -6.
`Cn1cc(S(=O)(=O)N2CCOCC2)cc1C(=O)O` gave Granule exo inh -1, ARFGAP1 inhibitor 10, NRP1-CendR mod 31*, V-ATPase pH -2 and ASAP1 GAP inh 1.
CCCCn1nc2cc(C(=O)NCc3ccc(OC(F)(F)F)cc3)ccc2c1OC was read as Granule exo inh -1, ARFGAP1 inhibitor 8, NRP1-CendR mod 27*, V-ATPase pH -1 and ASAP1 GAP inh -12.
CCOC(=O)c1c(NC(=O)COC(=O)CCOc2ccccc2C)sc(C(=O)NC)c1C was read as Granule exo inh -1, ARFGAP1 inhibitor 0, NRP1-CendR mod -13, V-ATPase pH -2 and ASAP1 GAP inh -3.
`COCCn1c(SCC(=O)c2ccc(F)cc2)nnc1C(C)C` gave Granule exo inh -2, ARFGAP1 inhibitor 4, NRP1-CendR mod 24*, V-ATPase pH 7 and ASAP1 GAP inh 0.
Screening COc1cc(C(=O)Nc2ccccc2N2CCOCC2)ccc1OCc1c(C)noc1C returned Granule exo inh 0, ARFGAP1 inhibitor 14, NRP1-CendR mod 27*, V-ATPase pH -2 and ASAP1 GAP inh 10.
Screening Cc1ccc(C(=O)N(C)[C@H]2C[C@H]3c4[nH]c5c(-c6ccccc6)cccc5c4CCN3C(=O)[C@H]2[C@H](C)O)cc1 returned ARFGAP1 inhibitor 15 and ASAP1 GAP inh 11.
For CCCN(CC(=O)Nc1ccccc1C)C(=O)C1CC(=O)N(c2cccc(C)c2C)C1 (configuration not stated) the results were Granule exo inh -2, ARFGAP1 inhibitor 16, NRP1-CendR mod -15, V-ATPase pH 1 and ASAP1 GAP inh 3.
Screening COc1ccc2oc(C(=O)N(Cc3ccco3)Cc3cccs3)c(C)c2c1 returned Granule exo inh -3, ARFGAP1 inhibitor 1, NRP1-CendR mod -14, V-ATPase pH 2 and ASAP1 GAP inh -11.
`CC(S(=O)(=O)c1ccccc1)S(=O)(=O)c1ccccc1` gave Granule exo inh 4, ARFGAP1 inhibitor -14, NRP1-CendR mod -12, V-ATPase pH -2 and ASAP1 GAP inh -10.
Screening Cc1ccc2nc(/C(C#N)=C\c3ccc([N+](=O)[O-])o3)[nH]c2c1 returned Granule exo inh 62*, ARFGAP1 inhibitor 1, NRP1-CendR mod -214, V-ATPase pH 86* and ASAP1 GAP inh 22.
O=C1CC(N2CCN(c3ccc(F)cc3)CC2)C(=O)N1Cc1ccc(N2CCCC2=O)cc1 (configuration not stated) was read as Granule exo inh 2, ARFGAP1 inhibitor 0, NRP1-CendR mod 10, V-ATPase pH -6 and ASAP1 GAP inh 2.
`O=C(OCc1ccccc1)N1CCC2CC1c1ccc(N3CCN(Cc4ccccc4)CC3)cc12` (configuration not stated) gave ARFGAP1 inhibitor 22 and ASAP1 GAP inh -8.
Screening COC(=O)C(C)Oc1cc(OC(C)C(=O)OC)c2c(-c3ccccc3)cc(=O)oc2c1 (configuration not stated) returned Granule exo inh 63*, ARFGAP1 inhibitor 2, NRP1-CendR mod 0, V-ATPase pH 1 and ASAP1 GAP inh -4.
For CSc1ccc(CN2CCc3c([nH]c4ccccc34)C2)cc1 the results were Granule exo inh 49, ARFGAP1 inhibitor 4, NRP1-CendR mod -13, V-ATPase pH -1 and ASAP1 GAP inh 5.
CC(=O)c1sc(NC(=O)CS(=O)(=O)c2ccccc2)nc1-c1ccccc1 was read as Granule exo inh 2, ARFGAP1 inhibitor 4, NRP1-CendR mod -7, V-ATPase pH 18* and ASAP1 GAP inh -6.
For Cc1ccc(/C=C2\C(=O)ON=C2c2ccccc2)o1 the results were Granule exo inh 1, ARFGAP1 inhibitor -3, NRP1-CendR mod 8, V-ATPase pH 0 and ASAP1 GAP inh 0.
Screening O=S(=O)(c1cccs1)N1CCCc2nc(-c3ccccc3)ccc21 returned ARFGAP1 inhibitor 7 and ASAP1 GAP inh 5.
For c1cnc2c(SCc3ccc(-c4nnco4)cc3)cccc2c1 the results were Granule exo inh 69*, ARFGAP1 inhibitor 6, NRP1-CendR mod 3, V-ATPase pH 7 and ASAP1 GAP inh 4.
Cc1cc(N/N=C/c2ccc(O)c(C)c2O)nc(-c2ccccc2O)n1 was read as Granule exo inh 80*, ARFGAP1 inhibitor 7, NRP1-CendR mod 0, V-ATPase pH -2 and ASAP1 GAP inh 18.
For CC1CN(S(=O)(=O)c2cc(C(=O)NC(C)c3cccnc3)ccc2Cl)CC(C)O1 (configuration not stated) the results were Granule exo inh 2, ARFGAP1 inhibitor -16, NRP1-CendR mod 20*, V-ATPase pH 2 and ASAP1 GAP inh 0.
For CC(=NNC(=O)C(C)SC(C)C(=O)NN=C(C)c1cccnc1)c1cccnc1 (configuration not stated) the results were Granule exo inh 2, ARFGAP1 inhibitor -3, NRP1-CendR mod 13, V-ATPase pH 0 and ASAP1 GAP inh -14.
Screening CCN(Cc1ccncc1)C(=O)c1cc(COc2ccc(F)cc2F)on1 returned Granule exo inh -2, ARFGAP1 inhibitor 10, NRP1-CendR mod 43*, V-ATPase pH -1 and ASAP1 GAP inh 2.
